Data set [1] deals with MDA-MB-231. In words: Induction of apoptosis in human MDA-MB-231 cells assessed as necrotic cells at 4 uM incubated for 24 hrs by annexin-V-FITC and PI staining based flow cytometry analysis (reference value: 0.01 to 0.8 %). Type of data set: functional. (In general: In flow cytometry, cells or beads pass a laser one at a time.)
In another data set the target is Tubulin (Homo sapiens) (UniProt P68371+Q9H4B7+P0DPH7+P68366+Q13509+Q71U36+P04350+Q3ZCM7+P07437+P68363+Q9BQE3+Q6PEY2+Q13885+Q9BVA1+Q9BUF5). Briefly: Induction of tubulin polymerization (unknown origin) at 10 uM incubated for 1 hr by spectrometric analysis. Type of data set: protein-complex assay.
Data set [2] relates to MDA-MB-231. Briefly: Induction of apoptosis in human MDA-MB-231 cells assessed as early apoptotic cells at 6 uM incubated for 24 hrs by annexin-V-FITC and PI staining based flow cytometry analysis (reference value: 0.28 to 4.68 %). Type of data set: functional. In outline:
(§1)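 MDA-MB-231 cells (1 × 10^6) grown 24 h in six-well plates, then treated for 24 h. Cells trypsinized, PBS-washed and stained with Annexin V-FITC/PI in binding buffer for 10 min in the dark at room temperature. Early/late apoptotic fractions quantified by flow cytometry.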

In data set [3] the test system is MDA-MB-231. Briefly: Induction of apoptosis in human MDA-MB-231 cells assessed as early apoptotic cells at 4 uM incubated for 24 hrs by annexin-V-FITC and PI staining based flow cytometry analysis (reference value: 0.28 to 4.68 %). Type of data set: functional. In outline: as §1
The subject of data set [4] is MDA-MB-231. Briefly: Induction of cell cycle arrest in human MDA-MB-231 cells assessed as accumulation at G0/G1 phase at 2 uM incubated for 24 hrs by PI staining based flow cytometry analysis (reference value: 23.74 to 46.27 %). Type of data set: functional.
Data set [5] relates to MDA-MB-231. Briefly: Induction of apoptosis in human MDA-MB-231 cells assessed as early apoptotic cells at 2 uM incubated for 24 hrs by annexin-V-FITC and PI staining based flow cytometry analysis (reference value: 0.28 to 4.68 %). Type of data set: functional. The essentials: as §1
Data set [6] has as its system MDA-MB-231. Briefly: Cytotoxicity against human MDA-MB-231 cells assessed as reduction in cell viability at 2 to 6 uM incubated for 24 hrs in presence of NAC by MTT assay. Type of data set: functional, cell-based. As to conditions: dose 2-6 µM. In outline: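 MDA-MB-231 cells pretreated 2 h with 10 mM N-acetylcysteine, then exposed to compound for 24 h. Viability by MTT (3 h), formazan in DMSO, absorbance at 540 nm. Three independent experiments, mean ± S.E.M.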

Data set [7] concerns MDA-MB-231. In words: Induction of cell cycle arrest in human MDA-MB-231 cells assessed as accumulation at G0/G1 phase at 4 uM incubated for 24 hrs by PI staining based flow cytometry analysis (reference value: 23.74 to 46.27 %). Type of data set: functional.
In data set [8] the test system is MDA-MB-231. Briefly: Induction of cell cycle arrest in human MDA-MB-231 cells assessed as accumulation at S phase at 4 uM incubated for 24 hrs by PI staining based flow cytometry analysis (reference value: 40.37 to 57.89 %). Type of data set: functional.
The subject of data set [9] is MDA-MB-231. In words: Induction in caspase-mediated apoptosis in human MDA-MB-231 cells assessed as decrease in cell viability at 2 uM incubated for 24 hrs in presence of Z-VAD-FMK by MTT assay. Type of data set: functional, cell-based. The essentials: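 MDA-MB-231 cells pretreated 2 h with 50 µM Z-VAD-FMK, then exposed to 2 µM compound for 24 h. Viability by MTT (3 h), formazan in DMSO, absorbance at 540 nm. Three independent experiments, mean ± S.E.M.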
Background: Tetrazolium dyes change colour on reduction, which living cells bring about.

The test system of data set [10] is MDA-MB-231. In words: Induction of cell cycle arrest in human MDA-MB-231 cells assessed as accumulation at S phase at 2 uM incubated for 24 hrs by PI staining based flow cytometry analysis (reference value: 40.37 to 57.89 %). Type of data set: functional.
Data set [11] concerns MDA-MB-231. In words: Induction of ROS production in human MDA-MB-231 cells at 2 to 6 uM incubated for 24 hrs by DCFH-DA staining based flow cytometry analysis. As to conditions: dose 2-6 µM. Type of data set: functional, cell-based. The essentials: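 MDA-MB-231 cells (1 × 10^6) seeded in 6-well plates for 24 h, then treated at several concentrations for 24 h. Cells trypsinized, fixed in cold methanol, stained with 30 µg/mL DCFH-DA for 30 min in the dark at room temperature, and analysed by flow cytometry.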

Data set [12] addresses Estrogen receptor beta (Homo sapiens) (UniProt Q92731). Briefly: Transactivation of ERbeta (unknown origin) transfected in human MDA-MB-231 cells at 1 uM by dual luciferase receptor assay. Type of data set: cell-based. The essentials:
(§2)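 MDA-MB-231 cells grown to 80-90% confluency, transfected with 500 ng of ERα (pSG5 mERα) or ERβ (pSG5-hERβ) expression vector plus pRL-SV40 Renilla for normalization, then reseeded. Cells incubated with E2 (100 nM), compound at 1 µM, or tamoxifen at 1 µM. Dual luciferase readout reported as percent normalized RLU, triplicate experiments with three replicates each.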

For data set [13], the target named is T1, Estrogen receptor (Homo sapiens) (UniProt P03372).
T1 sequence (whole entry): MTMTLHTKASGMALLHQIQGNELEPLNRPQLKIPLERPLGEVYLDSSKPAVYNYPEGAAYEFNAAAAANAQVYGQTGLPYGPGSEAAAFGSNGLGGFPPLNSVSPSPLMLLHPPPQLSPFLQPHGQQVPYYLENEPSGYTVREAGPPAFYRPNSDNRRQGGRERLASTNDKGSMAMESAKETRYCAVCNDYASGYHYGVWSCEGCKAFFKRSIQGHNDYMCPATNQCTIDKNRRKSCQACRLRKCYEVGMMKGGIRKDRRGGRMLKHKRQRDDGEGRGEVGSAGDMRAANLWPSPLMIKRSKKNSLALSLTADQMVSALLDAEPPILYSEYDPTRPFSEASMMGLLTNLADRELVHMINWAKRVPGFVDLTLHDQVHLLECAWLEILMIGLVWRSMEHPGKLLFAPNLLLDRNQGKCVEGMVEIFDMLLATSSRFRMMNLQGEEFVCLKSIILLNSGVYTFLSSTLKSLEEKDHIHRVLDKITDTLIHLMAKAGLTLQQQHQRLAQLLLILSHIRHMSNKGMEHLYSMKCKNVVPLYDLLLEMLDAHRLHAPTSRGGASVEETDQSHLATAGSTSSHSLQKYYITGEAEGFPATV
In words: Transactivation of ERalpha (unknown origin) transfected in human MDA-MB-231 cells at 1 uM by dual luciferase receptor assay. Type of data set: cell-based. The essentials: as §2

Data set [14] relates to MDA-MB-231. Briefly: Induction of cell cycle arrest in human MDA-MB-231 cells assessed as accumulation at G0/G1 phase at 6 uM incubated for 24 hrs by PI staining based flow cytometry analysis (reference value: 23.74 to 46.27 %). Type of data set: functional.
For data set [15], the system named is MDA-MB-231. In words: Induction of apoptosis in human MDA-MB-231 cells assessed as late apoptotic cells at 6 uM incubated for 24 hrs by annexin-V-FITC and PI staining based flow cytometry analysis (reference value: 0.28 to 0.84 %). Type of data set: functional.
Data set [16] is described as follows: Acute toxicity in Swiss albino mouse assessed as albumin at 300 mg/kg, po administered once and observed for 7 days (reference value: 1.62 +/- 0.09 g/dl). Type of data set: organism-based. The settings on record: in vivo, 168 h, time 7 day.

Calls of active or inactive are those of the source. The calls are words filed in the database; no cut-off is given here.

Chain of Estrogen receptor beta (Homo sapiens) (Q92731 whole entry): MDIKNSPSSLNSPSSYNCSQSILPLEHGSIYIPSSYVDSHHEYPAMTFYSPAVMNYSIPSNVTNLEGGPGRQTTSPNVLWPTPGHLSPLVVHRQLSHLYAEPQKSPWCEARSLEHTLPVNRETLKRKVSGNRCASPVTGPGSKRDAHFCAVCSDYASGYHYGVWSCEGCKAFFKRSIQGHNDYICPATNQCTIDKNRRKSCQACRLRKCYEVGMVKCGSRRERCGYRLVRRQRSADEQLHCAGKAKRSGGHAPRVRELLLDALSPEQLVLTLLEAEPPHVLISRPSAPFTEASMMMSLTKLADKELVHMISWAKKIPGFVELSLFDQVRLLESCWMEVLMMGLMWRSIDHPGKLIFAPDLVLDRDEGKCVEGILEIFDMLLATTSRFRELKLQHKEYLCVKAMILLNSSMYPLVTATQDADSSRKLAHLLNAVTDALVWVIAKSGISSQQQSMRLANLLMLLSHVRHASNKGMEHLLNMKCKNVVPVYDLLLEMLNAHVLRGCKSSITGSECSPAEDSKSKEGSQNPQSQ

With `COc1ccc2c(c1)c(Cc1ccc(OC(C)CN(C)C)cc1)c(-c1cc(OC)c(OC)c(OC)c1)n2Cc1ccc(OC(C)CN(C)C)cc1` (stereo unspecified), the Activity turned out to be 3.55% with MDA-MB-231 [1]; 20.52% in the data set with MDA-MB-231 [2]; 28.04% in the data set with MDA-MB-231 [3]; 46.32% in the data set on MDA-MB-231 [4]; 17.38% with MDA-MB-231 [5]; 46.54% with MDA-MB-231 [7]. The Activity in the data set on MDA-MB-231 [8] amounted to 40.83%; in the data set with MDA-MB-231 [10] it was 40.83%; with MDA-MB-231 [14], 49.36%; with MDA-MB-231 [15] it was 26.15%; in data set [16] it was 1.53 g/dL. In addition, the result (on Tubulin (Homo sapiens); in the data set with MDA-MB-231 [11]; in [12] (filed as activator)) was Active. For the same compound, the result (in the data set on MDA-MB-231 [6]; in the data set on MDA-MB-231 [9]; in data set [13]) was inactive.
Take `CCN(CC)CCOc1ccc(Cc2c(-c3cc(OC)c(OC)c(OC)c3)n(Cc3ccc(OCCN(CC)CC)cc3)c3ccc(OC)cc23)cc1`: the Activity in the data set with MDA-MB-231 [1] is 3.29%; in the data set on MDA-MB-231 [2], 14.01%; in the data set with MDA-MB-231 [3], 4.19%; with MDA-MB-231 [4] it was 51.72%; in the data set on MDA-MB-231 [5], 9.52%; in the data set with MDA-MB-231 [7], 53.87%. For the same compound, the Activity is reported as 38.03% with MDA-MB-231 [8], 38.21% in the data set with MDA-MB-231 [10], 57.6% in the data set on MDA-MB-231 [14] and 14.25% in the data set on MDA-MB-231 [15]. For the same compound, the outcome (on Tubulin (Homo sapiens); in the data set with MDA-MB-231 [9]; in the data set on MDA-MB-231 [11]; in data set [12] (filed as activator)) was Active. The outcome (with MDA-MB-231 [6]; in [13]) was inactive.
On to `COc1ccc2c(c1)c(Cc1ccc(OCCN3CCCCC3)cc1)c(-c1cc(OC)c(OC)c(OC)c1)n2Cc1ccc(OCCN2CCCCC2)cc1`, for which the Activity in the data set with MDA-MB-231 [1] turned out to be 1.69%; in the data set with MDA-MB-231 [2], 17.19%; with MDA-MB-231 [3] it was 16.02%; in the data set with MDA-MB-231 [4], 53.25%; in the data set with MDA-MB-231 [5], 12.28%; in the data set with MDA-MB-231 [7], 55.16%. Besides, the Activity is reported as 29.41% in the data set on MDA-MB-231 [8], 34.3% in the data set on MDA-MB-231 [10], 59.19% in the data set on MDA-MB-231 [14] and 37.67% in the data set with MDA-MB-231 [15]. The outcome on Tubulin (Homo sapiens), with MDA-MB-231 [9] and in the data set with MDA-MB-231 [11] was Active. Besides, the result (in the data set with MDA-MB-231 [6]; in data set [12]; in data set [13]) was inactive.
Consider `COc1ccc2c(c1)c(Cc1ccc(OCCN(C)C)cc1)c(-c1cc(OC)c(OC)c(OC)c1)n2Cc1ccc(OCCN(C)C)cc1`, for which the Activity with MDA-MB-231 [1] amounted to 3.44%; in the data set with MDA-MB-231 [2], 39.6%; with MDA-MB-231 [3], 18.17%; in the data set on MDA-MB-231 [4] it was 60.43%; in the data set on MDA-MB-231 [5] it was 11.63%; with MDA-MB-231 [7], 61.13%. Further, the Activity with MDA-MB-231 [8] stood at 38.65%; in the data set with MDA-MB-231 [10], 38.78%; in the data set on MDA-MB-231 [14] it was 64.37%; in the data set on MDA-MB-231 [15], 15.1%; in [16] it was 1.94 g/dL. The result (on Tubulin (Homo sapiens); in the data set with MDA-MB-231 [11]; in data set [12] (filed as activator)) was Active. Further, the outcome (with MDA-MB-231 [6]; with MDA-MB-231 [9]; in [13]) was inactive.

The record behind these values is ChEMBL document CHEMBL4811308, “Design, synthesis and broad spectrum antibreast cancer activity of diarylindoles via induction of apoptosis in aggressive breast cancer cells” (Bioorg Med Chem, 2021).
